This is an account of results in ChEMBL document CHEMBL1166006, “Bacterial transferase MraY inhibitors: synthesis and biological evaluation” (Bioorg Med Chem, 2010).

The structures appear in SMILES notation. pIC50: −log10 of the molar value. Calls of active or inactive are those of the source. The rule behind the calls is not given here.

One assay deals with Escherichia coli. As to the kind of experiment: Inhibition of Escherichia coli MurG at 1 mM after 30 mins. In a few lines: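 MurG from E. coli was assayed in final 200 mM Tris–HCl pH 7.5, 10 mM MgCl₂, UDP-[¹⁴C]GlcNAc, lipid I analogue and 35% (v/v) DMSO. The reaction ran 30 min at 37 °C and was stopped by boiling 3 min, then lyophilised. The residue was taken up in 2-propanol/ammonium hydroxide/water (6:3:1), which was also the chromatography mobile phase. Radioactive spots were quantified by scanner.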

Assay [1] has as its target T1, Phospho-N-acetylmuramoyl-pentapeptide-transferase (Bacillus subtilis (strain 168)) (UniProt Q03521).
T1 sequence (whole entry): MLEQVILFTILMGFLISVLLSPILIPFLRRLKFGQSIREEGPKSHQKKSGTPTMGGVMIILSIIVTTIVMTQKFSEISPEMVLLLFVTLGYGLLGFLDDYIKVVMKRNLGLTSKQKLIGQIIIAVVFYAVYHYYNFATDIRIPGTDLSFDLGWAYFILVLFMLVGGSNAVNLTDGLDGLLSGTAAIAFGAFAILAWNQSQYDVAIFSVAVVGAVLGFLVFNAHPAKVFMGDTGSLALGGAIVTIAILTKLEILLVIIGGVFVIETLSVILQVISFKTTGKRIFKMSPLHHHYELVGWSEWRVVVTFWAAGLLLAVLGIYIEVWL
As to the kind of experiment: Inhibition of Bacillus subtilis transferase MraY assessed as residual activity at 2 mM after 30 mins. The essentials:
(§1)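 Enzyme addition started the reaction, which ran 30 min at 37 °C and was stopped by 1 min at 100 °C. Radioactive spots were quantified by scanner. Residual activity (screen at 2 mM) and IC₅₀ were calculated against an inhibitor-free control; mean of triplicates.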

The target of assay [2] is T2, Phospho-N-acetylmuramoyl-pentapeptide-transferase (Bacillus subtilis (strain 168), UniProt Q03521).
T2 sequence (Q03521 whole entry): T1 sequence (whole entry)
As to the kind of experiment: Inhibition of Bacillus subtilis transferase MraY after 30 mins. In a few lines:
as §1

`O=C(NC[C@H]1O[C@@H](OC[C@H]2O[C@@H](Cn3ccc(=O)[nH]c3=O)[C@@H](O)[C@@H]2O)[C@H](O)[C@@H]1O)[C@@H]1CCCN1`: the inhibition entry with Escherichia coli was “inactive”. In addition, the Activity in assay [1] came out at 61%.

Regarding `O=C(NCc1cn(C[C@H]2O[C@@H](OC[C@H]3O[C@@H](Cn4ccc(=O)[nH]c4=O)[C@@H](O)[C@@H]3O)[C@H](O)[C@@H]2O)nn1)[C@@H]1CCCN1`, the pIC50 in assay [2] was 3.09. Besides, the inhibition entry in the assay on Escherichia coli was “inactive”.

With `N=C(N)NCc1cn(C[C@H]2O[C@@H](OC[C@H]3O[C@@H](Cn4ccc(=O)[nH]c4=O)[C@@H](O)[C@@H]3O)[C@H](O)[C@@H]2O)nn1`, the pIC50 in assay [2] was 3.22. Moreover, the inhibition result in the assay with Escherichia coli is “inactive”.

In assay [2], `NCc1cn(C[C@H]2O[C@@H](OC[C@H]3O[C@@H](Cn4ccc(=O)[nH]c4=O)[C@@H](O)[C@@H]3O)[C@H](O)[C@@H]2O)nn1` gave a negative logarithm of the IC50 (pIC50) of 3.23. In the assay with Escherichia coli, the inhibition result was “inactive”.

As to `N=C(N)NC[C@H]1O[C@@H](OC[C@H]2O[C@@H](Cn3ccc(=O)[nH]c3=O)[C@@H](O)[C@@H]2O)[C@H](O)[C@@H]1O`, in assay [2], the pIC50 is 2.75. In addition, the inhibition result with Escherichia coli is “inactive”.

Consider `NC[C@H]1O[C@@H](OC[C@H]2O[C@@H](Cn3ccc(=O)[nH]c3=O)[C@@H](O)[C@@H]2O)[C@H](O)[C@@H]1O`, for which the pIC50 in assay [2] was 3.24. In addition, the inhibition result in the assay with Escherichia coli is “inactive”.
